In paper PMC13065758 (Nature Communications, 2026):

Legend:
[1] = Plasma stability assay, mouse plasma; assay type: in vitro ADME
Procedure, shortened: (§1)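 Test compound was spiked at 10 μM into human or mouse plasma and incubated at 37 °C with shaking for 0, 30 or 120 min. Proteins were precipitated with acetonitrile containing 1 μM chlorpropamide internal standard and removed by centrifugation. Analyte/internal-standard area ratios were measured by LC-MS/MS and expressed as percent remaining versus 0 min.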

[2] = Plasma stability assay, human plasma; assay type: in vitro ADME
Procedure, shortened: as §1

remaining at 2 h, 10 μM [1]: 3.13% | remaining at 2 h, 10 μM [2]: 0.03%
SMILES: CCN(CC)CCOC(=O)c1ccc(N)cc1 [Procaine]
